# Results collected from several papers.
# Target: Ribosomal protein S6 kinase beta-1 (RPS6KB1, Homo sapiens, UniProt P23443)
SMILES,observed,mode,technique,tested at,measurement,result
Cc1cc(NC(=O)c2cccc3cc(-c4cccc5[nH]nc(N)c45)ccc23)ccc1F,enzyme activity,inhibitor,,0.1 µM,activity vs control,110%
Cc1ccc(C(=O)NCc2ccsc2)cc1C#Cc1cn(C(C)C)c2ncnc(N)c12,enzyme activity,inhibitor,,1 µM,activity vs control,92%
Cn1cncc1C1=CN(c2ncnc3[nH]cnc23)CCS1,enzyme activity,inhibitor,radiometric,2 µM,inhibition,87.3%
COc1cc2ncnc(Nc3ccc(Oc4ccccc4)c(C)c3C)c2cc1OC,enzyme activity,inhibitor,,1 µM,inhibition,-3%
O=C1NC(=O)c2cc(Nc3ccc(F)cc3)c(Nc3ccc(F)cc3)cc21,cell-free assay,,,0.5 µM,remaining signal,95.5%
CSc1cccnc1N1CCN(Cc2nc3ccccc3[nH]2)CC1,cell-free assay,,competition with immobilised ligand,1 µM,remaining binding,87%
CN(C)C1CCN(CC#Cc2nn(C3CCCC3)c3nc(NCc4ccccc4)ncc23)C1 (centres unmarked),enzyme activity,inhibitor,FRET,0.1 µM,inhibition,6%
CCCS(=O)(=O)Nc1ccc(F)c(C(=O)c2c[nH]c3ncc(-c4ccc(Cl)cc4)cc23)c1F,enzyme activity,inhibitor,,1 µM,inhibition,< 10%
CCN(CC)CCNC(=O)c1c(C)[nH]c(/C=C2\C(=O)Nc3ccc(F)cc32)c1C,enzyme activity,inhibitor,,10 µM,inhibition,90%
Cc1ccc(-n2nc(C(C)(C)C)cc2NC(=O)Nc2ccc(OCCN3CCOCC3)c3ccccc23)cc1,enzyme activity,inhibitor,,10 µM,inhibition,39%
O=C(NCCCC1CCCCC1)c1ccc(CNC(=O)c2cnn(-c3ccccc3)c2C(F)(F)F)cc1,cell-free assay,,competition with immobilised ligand,0.1 µM,remaining binding,96%
CC/C(=N\NC(=O)NCc1cccc(O)c1)c1ccc(O)c(C)c1O,enzyme activity,inhibitor,,0.1 µM,inhibition,77.8%
COc1cccc(CNC(=O)c2nc3scc(COCc4ccc(C(=O)O)cc4)c3c(=O)[nH]2)c1,cell-free assay,,competition with immobilised ligand,1 µM,remaining binding,96.1%
CNC(=O)c1cc(Oc2ccc(NC(=O)Nc3ccc(Cl)c(C(F)(F)F)c3)cc2)ccn1,cell-free assay,,,0.5 µM,remaining signal,91.4%
C[C@@H]1CN(c2cc(-c3nn(C)c4ccc(OC5(C)CC5)cc34)ncn2)C[C@H](C)O1,cell-free assay,,competition with immobilised ligand,1 µM,remaining binding,100%
N#CCCc1ccc2c(c1)-c1[nH]c3ccc([N+](=O)[O-])cc3c1CC(=O)N2,cell-free assay,,,0.5 µM,remaining signal,98%
C[C@H](c1cccc(C#N)c1)n1cc(Cl)cc(C(N)=O)c1=N,cell-free assay,,competition with immobilised ligand,1 µM,remaining binding,100%
Cc1ccc(NC(=O)c2ccc(C)c(C(F)(F)F)c2)cc1C#Cc1nn(C2CCC(O)CC2)c2ncnc(N)c12 (centres unmarked),cell-free assay,,,10 µM,remaining signal,33%
COc1cc(-c2cn(C3CCc4c(F)cccc4N(CC(F)(F)F)C3=O)nn2)ccc1-n1cnc(C)c1 (centres unmarked),cell-free assay,,competition with immobilised ligand,1 µM,remaining binding,100%
CN(c1ncccc1CNc1nc(Nc2ccc3c(c2)CC(=O)N3)ncc1C(F)(F)F)S(C)(=O)=O,enzyme activity,inhibitor,,1 µM,inhibition,26.4%
